Experimental data gathered from unrelated publications.
Organism: Escherichia coli
Read-out: microbial growth

Compound | assay | test system | setting | MIC
N=C(N)c1ccccc1OCCCCCOc1ccccc1C(=N)N |  | BW25113 |  | > 200 µg/mL
C=CCn1c(-c2ccc(Cl)cc2)nc2ccc(C)cc21 | broth dilution | ATCC25922 |  | 256 µg/mL
CC(C)Oc1c(NC(=O)c2ccc(NC(=O)[C@H](CC(N)=O)NC(=O)c3ccc(CCNC(=O)c4ccc(C#N)cc4)cc3)cc2)ccc(C(=O)Nc2ccc(C(=O)O)cc2)c1O |  | DSM1116 |  | 0.25 µg/mL
CNc1cccc2cc(C(=O)NCCc3cccc(C(=O)O)c3)c(=O)[nH]c12 | broth dilution | ATCC25922 |  | > 64 µg/mL
N=C(N)c1ccc(OCCC(CCOc2ccc(C(=N)N)cc2)c2ccccc2)cc1 (stereo not drawn) | broth dilution | ATCC25922 |  | > 200 µg/mL
O=C(CCCCCCCCCC[P+](c1ccccc1)(c1ccccc1)c1ccccc1)Nc1cc(O)c(O)c(O)c1.[Br-] | broth dilution | ATCC25922 | 18 h | > 32 µg/mL
N=C(N)c1ccc(OCCCCCOc2ccc(C(=N)N)cc2)cc1 | broth dilution | ATCC25922 |  | 200 µg/mL
C[C@H](CCC(=O)NCCCNCCCCNCCCN)[C@H]1CC[C@H]2[C@@H]3[C@H](O)C[C@@H]4C[C@H](O)CC[C@]4(C)[C@H]3C[C@H](O)[C@]12C | broth dilution | MG1655 | 20 h | > 256 µg/mL
N=C(N)c1cccc(OCc2cccc(COc3cccc(C(=N)N)c3)c2)c1 |  | BW25113 |  | > 200 µg/mL
Cc1cc(C)n(C(=O)c2ccc(-n3c(C)ccc3C)cc2)n1 | broth dilution | ATCC10536 | 18 h | 250 µg/mL
COc1c(C)c(OC)c(C(=O)/C=C/c2ccccc2)c(OC)c1C | broth dilution | ATCC25922 |  | 5000 µg/mL
CC(C)Oc1c(NC(=O)c2ccc(NC(=O)[C@H](CC(N)=O)NC(=O)c3ccc(NC(=O)c4ccc(N)cc4)cc3)cc2)ccc(C(=O)Nc2ccc(C(=O)O)cc2)c1O |  | DSM1116 |  | 2 µg/mL
CCCCCCC#Cc1cncc(-c2nnc(SCc3ccc([N+](=O)[O-])o3)n2C2CC2)c1 |  |  |  | ≥ 20 µg/mL
O=[N+]([O-])c1ccc(-c2nc3cc(F)ccc3[nH]2)o1 | broth dilution | ATTC25922 |  | 4 µg/mL
CN(C)[C@@H]1C(O)=C(C(N)=O)C(=O)[C@@]2(O)C(O)=C3C(=O)c4c(O)cccc4[C@@](C)(O)[C@H]3C[C@@H]12 |  | ATCC25922 |  | 4 µg/mL
CC(NCCCN)c1cc2cc(Br)ccc2[nH]1 (stereo not drawn) | broth dilution | ATCC25922 |  | 128 µg/mL
Cc1cccc(NCc2ccc(Oc3ccccn3)cc2)c1 |  |  |  | > 50 µg/mL
N=C(N)c1cccc(OCc2ccc(COc3cccc(C(=N)N)c3)cc2)c1 | broth dilution | BW25113 |  | > 200 µg/mL
O=C1NN=C(N=Cc2ccc(O)cc2O)C1=NNn1c(-c2ccccc2)nc2ccccc2c1=O | broth dilution |  | 24 h | 53.5 µM
Oc1cccc(-c2nc3ccccc3[nH]2)c1 | broth dilution | ATCC25922 |  | 64 µg/mL
CC(C)Oc1c(NC(=O)c2ccc(NC(=O)[C@H](CC(N)=O)NC(=O)c3ccc(NC(=O)c4ccc(C#N)cc4)cc3)cc2)ccc(C(=O)O)c1O |  | DSM1116 |  | > 64 µg/mL
N=C(N)c1ccc(OCc2cccc(COc3ccc(C(=N)N)cc3)c2)cc1 | broth dilution | BW25113 |  | > 200 µg/mL
CSc1ccc(/C=C/c2cc(/C=C3\Sc4ccccc4N3CCCN3CCCC3)c3ccccc3[n+]2C)cc1.[I-] | broth dilution | ATCC25922 |  | 16 µg/mL

Compound | assay | test system | setting | MIC
C=CCn1c(-c2ccc(Cl)cc2)nc2ccccc21 | broth dilution | ATCC25922 |  | 64 µg/mL
CC(C)Oc1c(NC(=O)c2ccc(NC(=O)[C@H](CC(N)=O)NC(=O)c3ccc(NC(=O)c4ccc(C#N)cc4)cc3)cc2)ccc(C(=O)Nc2ccncc2)c1O |  | DSM1116 |  | > 64 µg/mL
O=[N+]([O-])c1ccc(O)c2ncccc12 | broth dilution | ATCC25922 |  | 2 µg/mL
CC(C)Oc1c(N)ccc(C(=O)Nc2ccc(C(=O)N[C@@H](CC(N)=O)C(=O)Nc3ccc(C(=O)Nc4ccc(C(=O)Nc5ccc(C(=O)O)cc5)c(O)c4OC(C)C)cc3)cc2)c1O |  | DSM1116 |  | 2 µg/mL
COc1ccc(-c2nc3ccccc3[nH]2)cc1O | broth dilution | ATCC25922 |  | 256 µg/mL
Fc1ccccc1NCc1ccc(Oc2ccccn2)cc1 |  |  |  | > 25 µg/mL
COc1c(C)c(O)c(C)c(O)c1C(=O)/C=C/c1ccccc1 | broth dilution | ATCC25922 |  | 1250 µg/mL
C/C(O)=C1\C(=O)C(CC(C)C)N(C(=O)CCCCCc2ccccc2)C1=O (stereo not drawn) |  | K12, K12 |  | > 200 µg/mL
CC(C)Oc1c(NC(=O)c2ccc(NC(=O)[C@H](CC(N)=O)NC(=O)c3ccc(NC(=O)c4ccc(C(F)(F)F)cc4)cc3)cc2)ccc(C(=O)Nc2ccc(C(=O)O)cc2)c1O |  | DSM1116 |  | 0.5 µg/mL
COc1cccc(-c2nc3ccccc3[nH]2)c1 | broth dilution | ATCC25922 |  | 256 µg/mL
Cc1c(CN(C)C(=O)/C=C/c2cnc3c(c2)CC(CCN)C(=O)N3)oc2ccccc12.Cl (stereo not drawn) | broth dilution | BAA2471 | clinical isolate | 4 µg/mL
N=C(N)c1ccc(OCc2ccc(Br)cc2COc2ccc(C(=N)N)cc2)cc1 | broth dilution | ATCC25922 |  | > 200 µg/mL
c1ccc2[nH]c(-c3ccncc3)nc2c1 | broth dilution | ATCC25922 |  | 128 µg/mL
Cc1ccc(C)n1-c1ccc(-c2nnc(S)s2)cc1 | broth dilution | ATCC10536 | 18 h | 2 µg/mL
Cc1ccc2nc(-c3ccc([N+](=O)[O-])cc3)n(Cc3ccc(Cl)cc3)c2c1 | broth dilution | ATCC25922 |  | 64 µg/mL
CCn1cc(C(=O)O)c(=O)c2cc(F)c(N3CCNCC3)cc21 | broth dilution | ATCC 8739, ATCC8739 |  | 1 µM
CC(C)Oc1c(NC(=O)c2ccc(NC(=O)[C@H](CC(N)=O)NC(=O)c3ccc(NC(=O)C(C)Oc4ccccc4)cc3)cc2)ccc(C(=O)Nc2ccc(C(=O)O)cc2)c1O (stereo partly drawn) |  | DSM1116 |  | > 64 µg/mL
CC(=O)NCN1N=C(C)C(=NNn2c(-c3ccccc3)nc3ccccc3c2=O)C1=O | broth dilution |  | 24 h | 59.9 µM
Clc1ccc(-c2nc3ccccc3n2Cc2ccccc2)cc1 | broth dilution | ATCC25922 |  | 128 µg/mL
CCCCCCC/C=C/C(=O)N1C(=O)/C(=C(/C)O)C(=O)C1CO (stereo not drawn) |  | K12, K12 |  | > 200 µg/mL
CC(C)Oc1c(NC(=O)c2ccc(NC(=O)[C@H](CC(N)=O)NC(=O)c3cccc(NC(=O)c4ccc(C#N)cc4)c3)cc2)ccc(C(=O)Nc2ccc(C(=O)O)cc2)c1O |  | DSM1116 |  | > 64 µg/mL
N=C(N)c1ccc(OCc2ccccc2COc2ccc(C(=N)N)cc2)cc1 |  | BW25113 |  | > 200 µg/mL
